Measurements from article PMC4047138 (Pharmacological research : the official journal of the …, 2013).
“Also recorded” adds a separate entry of the source.

Experiments:
[1] = test system: hV2R[L^83Q] cells in the presence of doxycycline; assay: counter screen: same hV2R[L^83Q] HeLa cells incubated with doxycycline 36 hours; format: cell-based; settings: Homo sapiens, read-out: EC50 (μM) +Dox
Method in brief: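 HeLa line expressing hV2R[L83Q] under a tetracycline-regulated (TET-off) transactivator. Cells are pretreated with compound, challenged with an EC100 dose of vasopressin, lysed, and cAMP is read by cAMP-Glo luminescence. […] The −Dox run expresses the mutant. The +Dox counter screen adds doxycycline 36 hours before assay, shutting off mutant expression.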

hV2R[L^83Q] [2] = biological target: T1, hV2R[L^83Q] (Homo sapiens, UniProt P30518, L83Q); assay: hV2R[L^83Q] pharmacoperone assay; format: cell-based; settings: for LOPAC Screen Average % Response +/- Std Dev: single concentration of 6 μM (0.4% DMSO), SR121463 as positive control, -Dox
GnRHR[E^90K] = settings: mouse, in vivo; cited from earlier work
hV2R[L^83Q] [3] = biological target: T1, hV2R[L^83Q]; settings: pre-treatment with 100 nM, absence of Dox, 384-well; cited from earlier work

| SMILES | LOPAC Screen Average % Response +/- Std Dev (hV2R[L^83Q] [2]) | EC50 [1] [µM] | further results |
| --- | --- | --- | --- |
| O=C1c2c(O)ccc(O)c2C(=O)c2c(NCCNCCO)ccc(NCCNCCO)c21 [Mitoxantrone] | – | > 25 | – |
| Cc1cc(C)cc(-c2[nH]c3ccc(C(C)(C)C(=O)N4CC5CCC4CC5)cc3c2[C@H](C)CNCCc2ccncc2)c1 [IN3, (2S)-2-[5-[2-(2-azabicyclo[2.2.2]oct-2-yl)-1,1-dimethyl-2-oxoethyl]-2-(3,5-dimethylphenyl)-1H-indol-3-yl]-N-(2-pyridin-4-ylethyl)propan-1-amine] | – | – | testis weight / size (GnRHR[E^90K]): increased testis size; also recorded: markedly increased |
| CCOc1ccc2c(c1)C1(CCC(OCCN3CCOCC3)CC1)C(=O)N2S(=O)(=O)c1ccc(C(=O)NC(C)(C)C)cc1OC (stereo not shown) [SR121463] | – | – | signal-to-background ratio (S/B) (hV2R[L^83Q] [2]; -Dox assay, n=4): ~7; cAMP response to vasopressin challenge after pharmacoperone pre-treatment (hV2R[L^83Q] [3]): robust cAMP response |

Second part, led by results:

| LOPAC Screen Average % Response +/- Std Dev (hV2R[L^83Q] [2]) | SMILES | EC50 [1] [µM] | further results |
| --- | --- | --- | --- |
| 74+/−2% | Cc1ccccc1N1CCN(S(=O)(=O)C[C@]23CC[C@H](C[C@@H]2NC(=O)[C@@H](N)CCS(C)(=O)=O)C3(C)C)CC1 [L-368,899] | – | – |
| 104+/−0% | C=C[C@@]1(C)CC(=O)[C@]2(O)[C@@]3(C)[C@@H](O)CCC(C)(C)[C@@H]3[C@H](O)[C@H](OC(C)=O)[C@@]2(C)O1 [Forskolin] | 0.59 | – |
